Test results from ChEMBL document CHEMBL2203264, “Optimization of imidazo[4,5-b]pyridine-based kinase inhibitors: identification of a dual FLT3/Aurora kinase inhibitor as an orally bioavailable preclinical development candidate for the treatment of acute myeloid leukemia” (J Med Chem, 2012).

Key:
[1] = Metabolic stability in human liver microsomes assessed as parent compound metabolism after 30 mins by LC-MS analysis; type: ADME, Microsome; details: read-out: Drug metabolism
In short: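 Test compound at 10 μM with pooled mixed-gender human liver microsomes (1 mg/mL protein), NADPH 1 mM, UDPGA 2.5 mM and MgCl2 3 mM in 10 mM PBS at 37 °C for 0 and 30 min. Controls omit NADPH/UDPGA. Compound remaining measured by LC–MS; reported as percent of parent metabolized at 30 min.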

[2] = Metabolic stability in mouse liver microsomes assessed as parent compound metabolism after 30 mins by LC-MS analysis; type: ADME, Microsome; details: read-out: Drug metabolism
In short: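 Male CD1 mouse liver microsomes (1 mg/mL protein) incubated with 10 μM compound plus NADPH 1 mM, UDPGA 2.5 mM and MgCl2 3 mM in 10 mM PBS at 37 °C for 0 and 30 min. NADPH/UDPGA-free controls included. LC–MS quantitation of remaining compound; reported as percent parent metabolized after 30 min.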

[3] = target: hERG (KCNH2) (Homo sapiens, UniProt Q12809); assay: Inhibition of human ERG at 10 uM by cell-based electrophysiology assay
Sequence of hERG (KCNH2) (Q12809 whole entry): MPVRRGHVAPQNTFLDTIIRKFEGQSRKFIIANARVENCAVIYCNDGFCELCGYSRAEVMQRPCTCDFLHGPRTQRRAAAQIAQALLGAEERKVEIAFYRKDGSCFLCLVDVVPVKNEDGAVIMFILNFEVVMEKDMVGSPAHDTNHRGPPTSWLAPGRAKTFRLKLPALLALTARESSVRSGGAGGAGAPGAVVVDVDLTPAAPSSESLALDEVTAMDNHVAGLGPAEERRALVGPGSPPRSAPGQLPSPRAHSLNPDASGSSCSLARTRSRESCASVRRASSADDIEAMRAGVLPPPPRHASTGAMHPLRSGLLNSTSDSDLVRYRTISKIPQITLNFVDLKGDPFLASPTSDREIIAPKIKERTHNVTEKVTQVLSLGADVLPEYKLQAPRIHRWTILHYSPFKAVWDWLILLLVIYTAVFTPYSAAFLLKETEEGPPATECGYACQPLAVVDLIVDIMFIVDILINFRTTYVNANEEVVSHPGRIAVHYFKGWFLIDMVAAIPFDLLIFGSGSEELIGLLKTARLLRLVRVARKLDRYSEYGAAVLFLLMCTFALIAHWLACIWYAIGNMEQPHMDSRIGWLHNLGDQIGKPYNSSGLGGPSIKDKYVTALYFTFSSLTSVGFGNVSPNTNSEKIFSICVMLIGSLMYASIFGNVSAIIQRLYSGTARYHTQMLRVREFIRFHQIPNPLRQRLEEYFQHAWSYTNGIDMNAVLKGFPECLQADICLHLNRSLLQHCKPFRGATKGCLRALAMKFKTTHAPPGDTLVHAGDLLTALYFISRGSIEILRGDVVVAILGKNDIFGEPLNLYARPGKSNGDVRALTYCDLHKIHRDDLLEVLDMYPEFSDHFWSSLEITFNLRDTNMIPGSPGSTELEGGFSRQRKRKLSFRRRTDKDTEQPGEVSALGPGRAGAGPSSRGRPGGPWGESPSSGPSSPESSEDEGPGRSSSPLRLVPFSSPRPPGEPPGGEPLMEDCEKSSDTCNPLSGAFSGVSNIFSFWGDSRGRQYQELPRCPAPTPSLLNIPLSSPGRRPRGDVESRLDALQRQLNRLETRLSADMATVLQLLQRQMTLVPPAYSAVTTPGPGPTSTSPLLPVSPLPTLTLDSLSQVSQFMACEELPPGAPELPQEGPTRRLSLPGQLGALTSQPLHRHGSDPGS

[4] = target: T1, Aurora kinase A (Homo sapiens, UniProt O14965); assay: Inhibition of GST-tagged human Aurora A kinase expressed in baculovirus system
T1 sequence (O14965 whole entry): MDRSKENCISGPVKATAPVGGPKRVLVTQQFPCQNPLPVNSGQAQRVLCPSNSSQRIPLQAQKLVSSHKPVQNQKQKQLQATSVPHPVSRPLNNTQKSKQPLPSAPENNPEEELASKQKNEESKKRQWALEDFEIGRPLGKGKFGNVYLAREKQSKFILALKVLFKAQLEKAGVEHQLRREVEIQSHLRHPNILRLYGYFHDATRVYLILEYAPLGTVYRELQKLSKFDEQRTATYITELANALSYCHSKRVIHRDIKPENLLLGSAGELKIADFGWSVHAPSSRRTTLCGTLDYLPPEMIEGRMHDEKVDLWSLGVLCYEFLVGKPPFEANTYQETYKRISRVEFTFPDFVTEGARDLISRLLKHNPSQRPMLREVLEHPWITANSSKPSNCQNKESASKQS

[5] = system: SW-620; assay: cells; details: Homo sapiens, SW-620, 72 h
[6] = Binding affinity to FLT3 ITD mutant
[7] = target: T2, Receptor-type tyrosine-protein kinase FLT3 (Homo sapiens, UniProt P36888)
T2 sequence (P36888 whole entry): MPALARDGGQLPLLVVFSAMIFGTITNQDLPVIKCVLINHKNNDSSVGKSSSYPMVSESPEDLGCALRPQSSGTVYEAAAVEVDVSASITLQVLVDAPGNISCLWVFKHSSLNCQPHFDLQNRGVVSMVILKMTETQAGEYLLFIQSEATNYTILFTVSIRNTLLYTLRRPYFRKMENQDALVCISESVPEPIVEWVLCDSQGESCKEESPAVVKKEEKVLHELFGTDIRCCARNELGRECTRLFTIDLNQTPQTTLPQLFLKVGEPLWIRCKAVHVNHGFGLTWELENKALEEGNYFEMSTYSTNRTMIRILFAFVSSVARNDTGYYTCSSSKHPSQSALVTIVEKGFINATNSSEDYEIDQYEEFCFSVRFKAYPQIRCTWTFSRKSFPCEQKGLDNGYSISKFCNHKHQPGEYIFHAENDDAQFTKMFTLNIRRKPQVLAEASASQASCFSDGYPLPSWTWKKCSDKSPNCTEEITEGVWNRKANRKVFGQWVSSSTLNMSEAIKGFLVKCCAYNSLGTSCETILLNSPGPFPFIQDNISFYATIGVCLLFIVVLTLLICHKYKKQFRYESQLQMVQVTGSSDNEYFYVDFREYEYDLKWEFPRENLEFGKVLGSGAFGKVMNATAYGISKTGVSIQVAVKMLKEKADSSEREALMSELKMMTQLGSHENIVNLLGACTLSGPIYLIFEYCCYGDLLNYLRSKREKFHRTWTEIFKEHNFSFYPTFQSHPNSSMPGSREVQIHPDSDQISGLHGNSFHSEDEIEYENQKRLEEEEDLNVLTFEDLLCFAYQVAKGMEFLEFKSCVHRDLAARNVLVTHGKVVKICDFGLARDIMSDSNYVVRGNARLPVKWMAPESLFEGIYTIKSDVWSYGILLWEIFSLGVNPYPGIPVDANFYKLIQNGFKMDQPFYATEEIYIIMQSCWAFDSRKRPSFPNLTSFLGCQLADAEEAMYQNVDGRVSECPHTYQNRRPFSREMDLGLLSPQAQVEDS

[8] = target: Voltage-gated inwardly rectifying potassium channel KCNH2 (Homo sapiens, UniProt Q12809); assay: Inhibition of human ERG by cell-based electrophysiology assay
Sequence of Voltage-gated inwardly rectifying potassium channel KCNH2 (Q12809 whole entry): as the sequence (Q12809 whole entry) above

Row | SMILES | metabolised at 0.5 h [1] | metabolised at 0.5 h [2] | inhibition at 10 µM [3] | IC50 [4] | GI50 [5] | Kd [6] | Kd [7] | IC50 [8]
1 | Cc1nc(CN2CCN(c3c(Cl)cnc4[nH]c(-c5cn(C)nc5C)nc34)CC2)no1 | 20% | 58% |  |  |  |  |  | 
2 | CC(=O)N1CCN(c2ccc(-c3nc4ncc(Br)c(N5CCN(Cc6cc(C)on6)CC5)c4[nH]3)cc2)CC1 | 94% | 25% | 92% | 9 nM | 758 nM |  |  | 
3 | COCCN1CCN(c2ccc(-c3nc4ncc(Br)c(N5CCN(Cc6cc(C)on6)CC5)c4[nH]3)cc2)CC1 | 69% | 66% | 54% | 12 nM | 1000 nM |  |  | 
4 | Cc1cc(CN2CCN(c3c(Cl)cnc4nc(-c5cc(C)on5)[nH]c34)CC2)no1 |  |  |  | 434 nM | 1150 nM |  |  | 
5 | Cc1nn(C)cc1-c1nc2c(N3CCN(Cc4cncnc4)CC3)c(Cl)cnc2[nH]1 | 50% | 78% | 32% | 22 nM | 950 nM | 15 nM | 5.9 nM | 
6 | Cc1cc(CN2CCN(c3c(Br)cnc4nc(-c5csnn5)[nH]c34)CC2)no1 |  |  |  | 600 nM | 20000 nM |  |  | 
7 | CCN1CCN(c2ccc(-c3nc4c(N5CCN(Cc6cc(C)on6)CC5)c(Cl)cnc4[nH]3)cc2)CC1 | 72% | 37% | 68% | 6 nM | 461 nM |  |  | 
8 | Cc1nn(C)cc1-c1nc2c(N3CCN(Cc4ncon4)CC3)c(Cl)cnc2[nH]1 | 22% | 67% |  |  |  |  |  | 
9 | Cc1cc(CN2CCN(c3c(Cl)cnc4nc(-c5ccn(C)n5)[nH]c34)CC2)no1 |  |  |  | 118 nM | 2600 nM |  |  | 
10 | Cc1cc(CN2CCN(c3c(Cl)cnc4nc(-c5nccn5C)[nH]c34)CC2)no1 |  |  |  | 564 nM | 16300 nM |  |  | 
11 | Cc1cc(CN2CCN(c3c(Cl)cnc4[nH]c(-c5cn(C)nc5C5CC5)nc34)CC2)no1 | 64% | 80% |  | 4 nM |  |  |  | 
12 | Cc1cc(CN2CCN(c3c(Br)cnc4[nH]c(-c5ccc(N6CCOCC6)cc5)nc34)CC2)no1 | 99% | 50% |  | 7 nM | 860 nM |  |  | 
13 | Cc1cc(CN2CCN(c3c(Cl)cnc4[nH]c(-c5cnn(C)c5)nc34)CC2)no1 |  |  |  | 45 nM | 1800 nM | 66 nM | 12 nM | 
14 | Cc1nn(C)cc1-c1nc2ncc(Cl)c(N3CCN(Cc4nonc4C)CC3)c2[nH]1 | 54% | 91% | 50% | 6 nM | 250 nM |  |  | 
15 | Cc1cc(CN2CCN(c3c(Br)cnc4[nH]c(-c5cncn5C)nc34)CC2)no1 |  |  |  | 15 nM | 2180 nM | 62 nM | 14 nM | 
16 | Cc1cc(CN2CCN(c3c(Cl)cnc4[nH]c(-c5cccc(N6CCN(C)CC6)c5)nc34)CC2)no1 | 24% | 40% |  | 26 nM | 667 nM | 26 nM | 5.4 nM | 9500 nM
